Test system: U2OS
Assay: Multiplex assay against U2OS
Assay type: toxicity, cell-based
Conditions: human
Summary of the method: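 Live cells were stained at seeding with Hoechst33342, BioTracker Green Microtubule Cytoskeleton Dye, MitoTracker Red and Annexin V Alexa Fluor 680. Following compound addition, they were imaged on a CQ1 microscope at 37°C and 5% CO2 and gated by CellPathfinder machine learning into Hoechst high-intensity objects or normal cells, with normal cells split into healthy, pyknosed or fragmented nuclei and pyknosed cells into mitotic or apoptotic. Tubulin, mitochondrial-mass and membrane-permeability phenotypes are per cents of healthy-nucleus cells.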

[1] = 12 h, 1 µM, compound concentration 1 uM, replicate 1
[2] = 12 h, 1 µM, compound concentration 1 uM, replicate 2
[3] = 12 h, 10 µM, compound concentration 10 uM, replicate 1
[4] = 12 h, 10 µM, compound concentration 10 uM, replicate 2
[5] = 24 h, 1 µM, compound concentration 1 uM, replicate 1
[6] = 24 h, 1 µM, compound concentration 1 uM, replicate 2
[7] = 24 h, 10 µM, compound concentration 10 uM, replicate 1
[8] = 24 h, 10 µM, compound concentration 10 uM, replicate 2
[9] = 48 h, 1 µM, compound concentration 1 uM, replicate 1
[10] = 48 h, 1 µM, compound concentration 1 uM, replicate 2
[11] = 48 h, 10 µM, compound concentration 10 uM, replicate 1
[12] = 48 h, 10 µM, compound concentration 10 uM, replicate 2

Cc1cc2c(cc1N1C(=O)c3cccc4c(CCCO)ccc(c34)C1=O)n(C)c(=O)n2C
Population Apoptotic (%) [1]: 50% | Population Fragmented Nuclei (%) [1]: 11% | Population Healthy Nuclei (%) [1]: 82% | Population Hoechst High Intensity Objects (%) [1]: 6% | Population Membrane Permeable-Phenotype (%) [1]: 4% | Population Mitochondria Different-Phenotype (%) [1]: 7% | Population Mitotic Cells (%) [1]: 50% | Population Normal (%) [1]: 93% | Population Pyknosed Nuclei (%) [1]: 5% | Population Tubulin-Different-Phenotype (%) [1]: 6% | Total Cell Count [1]: 179 | Population Apoptotic (%) [2]: 0% | Population Fragmented Nuclei (%) [2]: 6% | Population Healthy Nuclei (%) [2]: 90% | Population Hoechst High Intensity Objects (%) [2]: 8% | Population Membrane Permeable-Phenotype (%) [2]: 1% | Population Mitochondria Different-Phenotype (%) [2]: 22% | Population Mitotic Cells (%) [2]: 100% | Population Normal (%) [2]: 91% | Population Pyknosed Nuclei (%) [2]: 3% | Population Tubulin-Different-Phenotype (%) [2]: 24% | Total Cell Count [2]: 104 | Population Apoptotic (%) [3]: 54% | Population Fragmented Nuclei (%) [3]: 11% | Population Healthy Nuclei (%) [3]: 72% | Population Hoechst High Intensity Objects (%) [3]: 6% | Population Membrane Permeable-Phenotype (%) [3]: 16% | Population Mitochondria Different-Phenotype (%) [3]: 44% | Population Mitotic Cells (%) [3]: 45% | Population Normal (%) [3]: 93% | Population Pyknosed Nuclei (%) [3]: 15% | Population Tubulin-Different-Phenotype (%) [3]: 68% | Total Cell Count [3]: 166 | Population Apoptotic (%) [4]: 37% | Population Fragmented Nuclei (%) [4]: 20% | Population Healthy Nuclei (%) [4]: 63% | Population Hoechst High Intensity Objects (%) [4]: 9% | Population Membrane Permeable-Phenotype (%) [4]: 29% | Population Mitochondria Different-Phenotype (%) [4]: 77% | Population Mitotic Cells (%) [4]: 62% | Population Normal (%) [4]: 90% | Population Pyknosed Nuclei (%) [4]: 16% | Population Tubulin-Different-Phenotype (%) [4]: 96% | Total Cell Count [4]: 54 | Population Apoptotic (%) [5]: 38% | Population Fragmented Nuclei (%) [5]: 11% | Population Healthy Nuclei (%) [5]: 80% | Population Hoechst High Intensity Objects (%) [5]: 3% | Population Membrane Permeable-Phenotype (%) [5]: 5% | Population Mitochondria Different-Phenotype (%) [5]: 18% | Population Mitotic Cells (%) [5]: 61% | Population Normal (%) [5]: 96% | Population Pyknosed Nuclei (%) [5]: 7% | Population Tubulin-Different-Phenotype (%) [5]: 10% | Total Cell Count [5]: 176 | Population Apoptotic (%) [6]: 40% | Population Fragmented Nuclei (%) [6]: 7% | Population Healthy Nuclei (%) [6]: 87% | Population Membrane Permeable-Phenotype (%) [6]: 0% | Population Mitochondria Different-Phenotype (%) [6]: 27% | Population Mitotic Cells (%) [6]: 60% | Population Pyknosed Nuclei (%) [6]: 5% | Population Tubulin-Different-Phenotype (%) [6]: 17% | Total Cell Count [6]: 96 | Population Apoptotic (%) [7]: 59% | Population Fragmented Nuclei (%) [7]: 15% | Population Healthy Nuclei (%) [7]: 70% | Population Hoechst High Intensity Objects (%) [7]: 3% | Population Membrane Permeable-Phenotype (%) [7]: 5% | Population Mitochondria Different-Phenotype (%) [7]: 35% | Population Mitotic Cells (%) [7]: 40% | Population Normal (%) [7]: 96% | Population Pyknosed Nuclei (%) [7]: 14% | Population Tubulin-Different-Phenotype (%) [7]: 38% | Total Cell Count [7]: 159 | Population Apoptotic (%) [8]: 80% | Population Fragmented Nuclei (%) [8]: 18% | Population Healthy Nuclei (%) [8]: 62% | Population Hoechst High Intensity Objects (%) [8]: 11% | Population Membrane Permeable-Phenotype (%) [8]: 41% | Population Mitochondria Different-Phenotype (%) [8]: 76% | Population Mitotic Cells (%) [8]: 20% | Population Normal (%) [8]: 88% | Population Pyknosed Nuclei (%) [8]: 18% | Population Tubulin-Different-Phenotype (%) [8]: 76% | Total Cell Count [8]: 61 | Population Apoptotic (%) [9]: 65% | Population Fragmented Nuclei (%) [9]: 16% | Population Healthy Nuclei (%) [9]: 72% | Population Hoechst High Intensity Objects (%) [9]: 3% | Population Membrane Permeable-Phenotype (%) [9]: 4% | Population Mitochondria Different-Phenotype (%) [9]: 43% | Population Mitotic Cells (%) [9]: 35% | Population Normal (%) [9]: 96% | Population Pyknosed Nuclei (%) [9]: 11% | Population Tubulin-Different-Phenotype (%) [9]: 16% | Total Cell Count [9]: 187 | Population Apoptotic (%) [10]: 66% | Population Fragmented Nuclei (%) [10]: 6% | Population Healthy Nuclei (%) [10]: 90% | Population Hoechst High Intensity Objects (%) [10]: 10% | Population Membrane Permeable-Phenotype (%) [10]: 9% | Population Mitochondria Different-Phenotype (%) [10]: 49% | Population Mitotic Cells (%) [10]: 33% | Population Normal (%) [10]: 89% | Population Pyknosed Nuclei (%) [10]: 3% | Population Tubulin-Different-Phenotype (%) [10]: 28% | Total Cell Count [10]: 103 | Population Apoptotic (%) [11]: 79% | Population Fragmented Nuclei (%) [11]: 20% | Population Healthy Nuclei (%) [11]: 53% | Population Hoechst High Intensity Objects (%) [11]: 1% | Population Membrane Permeable-Phenotype (%) [11]: 12% | Population Mitochondria Different-Phenotype (%) [11]: 32% | Population Mitotic Cells (%) [11]: 20% | Population Normal (%) [11]: 98% | Population Pyknosed Nuclei (%) [11]: 25% | Population Tubulin-Different-Phenotype (%) [11]: 14% | Total Cell Count [11]: 154 | Population Apoptotic (%) [12]: 88% | Population Fragmented Nuclei (%) [12]: 22% | Population Healthy Nuclei (%) [12]: 45% | Population Hoechst High Intensity Objects (%) [12]: 8% | Population Membrane Permeable-Phenotype (%) [12]: 46% | Population Mitochondria Different-Phenotype (%) [12]: 57% | Population Mitotic Cells (%) [12]: 11% | Population Normal (%) [12]: 91% | Population Pyknosed Nuclei (%) [12]: 31% | Population Tubulin-Different-Phenotype (%) [12]: 30% | Total Cell Count [12]: 62

Cc1cn(-c2cc(NC(=O)c3ccc4c(c3)CN(c3cncnc3)C[C@@H]4C)cc(C(F)(F)F)c2)cn1
Population Apoptotic (%) [1]: 56% | Population Healthy Nuclei (%) [1]: 81% | Population Hoechst High Intensity Objects (%) [1]: 7% | Population Membrane Permeable-Phenotype (%) [1]: 6% | Population Mitochondria Different-Phenotype (%) [1]: 23% | Population Mitotic Cells (%) [1]: 43% | Population Normal (%) [1]: 92% | Population Pyknosed Nuclei (%) [1]: 11% | Population Tubulin-Different-Phenotype (%) [1]: 33% | Total Cell Count [1]: 149 | Population Apoptotic (%) [2]: 0% | Population Fragmented Nuclei (%) [2]: 7% | Population Healthy Nuclei (%) [2]: 86% | Population Hoechst High Intensity Objects (%) [2]: 16% | Population Membrane Permeable-Phenotype (%) [2]: 11% | Population Mitochondria Different-Phenotype (%) [2]: 30% | Population Mitotic Cells (%) [2]: 100% | Population Normal (%) [2]: 83% | Population Pyknosed Nuclei (%) [2]: 6% | Population Tubulin-Different-Phenotype (%) [2]: 19% | Total Cell Count [2]: 116 | Population Apoptotic (%) [3]: 33% | Population Fragmented Nuclei (%) [3]: 7% | Population Healthy Nuclei (%) [3]: 84% | Population Hoechst High Intensity Objects (%) [3]: 3% | Population Membrane Permeable-Phenotype (%) [3]: 40% | Population Mitochondria Different-Phenotype (%) [3]: 17% | Population Mitotic Cells (%) [3]: 66% | Population Normal (%) [3]: 96% | Population Pyknosed Nuclei (%) [3]: 7% | Population Tubulin-Different-Phenotype (%) [3]: 16% | Total Cell Count [3]: 198 | Population Apoptotic (%) [4]: 66% | Population Fragmented Nuclei (%) [4]: 10% | Population Healthy Nuclei (%) [4]: 87% | Population Hoechst High Intensity Objects (%) [4]: 15% | Population Membrane Permeable-Phenotype (%) [4]: 24% | Population Mitochondria Different-Phenotype (%) [4]: 26% | Population Mitotic Cells (%) [4]: 33% | Population Normal (%) [4]: 84% | Population Pyknosed Nuclei (%) [4]: 3% | Population Tubulin-Different-Phenotype (%) [4]: 17% | Total Cell Count [4]: 118 | Population Apoptotic (%) [5]: 45% | Population Fragmented Nuclei (%) [5]: 6% | Population Healthy Nuclei (%) [5]: 83% | Population Hoechst High Intensity Objects (%) [5]: 3% | Population Membrane Permeable-Phenotype (%) [5]: 6% | Population Mitotic Cells (%) [5]: 55% | Population Normal (%) [5]: 96% | Population Pyknosed Nuclei (%) [5]: 9% | Population Tubulin-Different-Phenotype (%) [5]: 42% | Total Cell Count [5]: 210 | Population Apoptotic (%) [6]: 42% | Population Fragmented Nuclei (%) [6]: 9% | Population Healthy Nuclei (%) [6]: 85% | Population Hoechst High Intensity Objects (%) [6]: 6% | Population Membrane Permeable-Phenotype (%) [6]: 12% | Population Mitochondria Different-Phenotype (%) [6]: 26% | Population Mitotic Cells (%) [6]: 57% | Population Normal (%) [6]: 93% | Population Pyknosed Nuclei (%) [6]: 5% | Population Tubulin-Different-Phenotype (%) [6]: 34% | Total Cell Count [6]: 143 | Population Apoptotic (%) [7]: 42% | Population Fragmented Nuclei (%) [7]: 6% | Population Healthy Nuclei (%) [7]: 85% | Population Hoechst High Intensity Objects (%) [7]: 4% | Population Membrane Permeable-Phenotype (%) [7]: 28% | Population Mitochondria Different-Phenotype (%) [7]: 14% | Population Mitotic Cells (%) [7]: 57% | Population Normal (%) [7]: 95% | Population Pyknosed Nuclei (%) [7]: 7% | Population Tubulin-Different-Phenotype (%) [7]: 12% | Total Cell Count [7]: 254 | Population Apoptotic (%) [8]: 22% | Population Fragmented Nuclei (%) [8]: 8% | Population Healthy Nuclei (%) [8]: 84% | Population Hoechst High Intensity Objects (%) [8]: 6% | Population Membrane Permeable-Phenotype (%) [8]: 20% | Population Mitochondria Different-Phenotype (%) [8]: 22% | Population Mitotic Cells (%) [8]: 77% | Population Normal (%) [8]: 93% | Population Tubulin-Different-Phenotype (%) [8]: 10% | Total Cell Count [8]: 128

Reference: ChEMBL document CHEMBL4689842, “EUbOPEN Chemogenomics Library wave 1” (2021)
